Assay outcomes as filed in PubChem BioAssay.
The list is not random: actives were taken first. Their share in the collection is about 3.8%.
KCNK3 inh = human KCNK3 channel inhibition, primary screen. O14649. CHO-KCNK3 thallium flux, FluxOR fluorescence; hits give low values. B-score at 10 µM. 0.84% of 340,000 active;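 active = B-score under library mean minus 4 SD, starting fluorescence ratio at most library mean plus 5 SD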;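 also: more negative B-score means stronger inhibition of thallium flux through KCNK3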
KCNQ1 act = potentiates or activates the human KCNQ1 potassium channel; P51787; CHO-K1 KCNQ1, thallium flux FluxOR fluorescence; hits give high values; B-score at 10 µM; 0.35% of 310,000 active; AID 2648;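 active = fluorescence ratio B-score, a plate-corrected score, at least three library SD, with initial intensity B-score within 5 SD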
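System: Stable KCNQ1 CHO-K1 line | Incubation: 90 min dye loading and 20 min compound exposure, both at room temperature | Measure: Ratio B score | Medium: Assay buffer for compound exposure, DMSO matched across wells | Compound dosing: Single-concentration screen | Probe or stimulus: K+/Tl+ depolarizing stimulus | Measured by: Kinetic FluxOR fluorescence, 10 s baseline plus 110 s post-stimulus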
Kir21 inh = inhibitors of mouse Kir2.1 inward-rectifier potassium channel; AID 1672; B-score at 10 µM; HEK293-Kir2.1, FluxOR thallium flux fluorescence; hits give low values; 0.85% of 310,000 active; P35561;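 active = fluorescence ratio B-score at or below minus 3 SD of library scores, with starting-brightness B-score within 2 SD, cut at about -4.2 in these data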;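 also: channel flux triggered by added potassium and thallium sulfate stimulus; B-score of peak minus minimum fluorescence over baseline after thallium stimulus; more negative B-score means stronger Kir2.1 block with less thallium influx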
KCNQ1 block = blocks the human KCNQ1 potassium channel; P51787; CHO-K1 KCNQ1, FluxOR thallium flux fluorescence; hits give high values; B-score at 10 µM; 1.3% of 310,000 active; AID 2642;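 active = compounds whose thallium flux B-score, printed positive for inhibition, exceeds three library SD while starting fluorescence stays within three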;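 also: channel opened by potassium depolarization with thallium stimulus after 20 min compound exposure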
hERG rescue = shields human hERG channel from block by proarrhythmic agents | CHO-hERG, FluxOR thallium flux, dofetilide IC70 present | activation (rescue from dofetilide block), less the hit threshold, % at 10 µM | 0.51% of 310,000 active | Q12809;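 active = activation above the mean of controls blocked by dofetilide plus 5 SD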;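 also: thallium influx through hERG after potassium depolarization seen as dye fluorescence rise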
KCNK9 inh = blocks the human KCNK9 two-pore domain potassium channel; HEK293 KCNK9, FluxOR thallium flux fluorescence; hits give low values; Q9NPC2; 1.2% of 310,000 active; B-score at 10 µM;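 active = ratio B-score over 3 SD below the library mean, with starting fluorescence within 5 SD of its mean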;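 also: negative B-score means less thallium flux so channel inhibition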
Target sequence (Q9NPC2 whole entry, looked up, the tested form may be a part): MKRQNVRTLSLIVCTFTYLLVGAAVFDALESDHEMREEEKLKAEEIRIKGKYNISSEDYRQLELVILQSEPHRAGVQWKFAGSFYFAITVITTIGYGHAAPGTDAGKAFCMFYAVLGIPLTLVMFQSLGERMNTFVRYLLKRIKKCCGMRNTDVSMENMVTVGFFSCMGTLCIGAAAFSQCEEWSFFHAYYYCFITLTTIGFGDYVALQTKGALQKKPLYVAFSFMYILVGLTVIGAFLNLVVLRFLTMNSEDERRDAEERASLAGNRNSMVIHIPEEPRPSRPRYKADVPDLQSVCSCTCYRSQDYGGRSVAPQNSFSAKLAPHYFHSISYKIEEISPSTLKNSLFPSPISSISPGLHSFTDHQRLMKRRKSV
Each line names hits and unclear results; the compound was inactive in the other large screens.

O=C(COC(=O)c1ccncc1)Nc1cccc2ccccc12	KCNK3 inh -8.8 (no result: KCNQ1 act, Kir21 inh, KCNQ1 block, hERG rescue, KCNK9 inh)
COc1ccc(C(c2c[nH]c3ccccc23)c2c[nH]c3ccccc23)cc1O	KCNQ1 block 7
COc1ccc(OC)c(NC(=O)c2nc(-c3ccccc3)oc2C)c1	none
Cc1cc(C)n(-c2ccc(C(=O)Nc3cccc([N+](=O)[O-])c3)cc2)n1	KCNQ1 block 9
COCCCNC(=S)NNC(=S)Nc1cccc(Cl)c1	KCNQ1 block 6
COC(=O)C1=C(C)N=C2SC(C)C(=O)N2C1/C=C/c1ccccc1OC (centres undefined)	none
COc1cc(CNCCCN2CCOCC2)cc(Br)c1OCc1ccc(Cl)cc1	Kir21 inh -8.18
O=C(c1cnn2c(C(F)(F)F)cc(-c3ccccc3)nc12)N1CCCCC1c1cccnc1 (centres undefined)	none
Cc1cccc[n+]1CCCCCCCCCC[n+]1ccccc1C	none
Cc1cc(OCC(=O)N(C)Cc2ccccc2)ccc1Br	KCNK9 inh -7.3
COc1ccc(CN2C(=O)c3ccccc3C(/C=N/OCc3ccc(Cl)cc3)C2=O)cc1 (centres undefined)	KCNQ1 block 7
CC(C)(C)N1C(=O)[C@H]2[C@@H](c3ccc(Br)cc3)N3C(=O)N(c4cccc(Br)c4)C(=O)[C@@]3(Cc3ccccc3)[C@H]2C1=O	KCNK9 inh -6.87
CCOC(=O)c1c(NC(=O)C2c3ccccc3Oc3ccccc32)sc(C(C)=O)c1C	KCNK9 inh -7.4
Cc1cc(C)n(CCC(=O)N/N=C/c2ccc(Br)c([N+](=O)[O-])c2)n1	KCNQ1 block 6
O=C(CN1C(=O)c2cccnc2Oc2ccc(Cl)cc21)Nc1ccccc1F	KCNK9 inh -6.75
c1ccc2c(c1)CCN(c1ncnc3c1[nH]c1ccccc13)C2	KCNK3 inh -8.7, KCNQ1 block 11
CCCN1C(=O)/C(=C/C=C2\N(CC)c3ccccc3C2(C)C)SC1=S	KCNQ1 block 8
O=C(CN1CCCCC1)Nc1ccccc1	none
CCN(Cc1ccccc1)C(=O)c1ccc(NC(=O)c2ccc(OC)cc2)cc1	none
COc1ccc(C[C@H]2CN3C(=NC[C@@H]3Cc3ccc(O)cc3)N2C[C@H](C)NC(=O)c2ccc(C)c(Br)c2)cc1	Kir21 inh -7.3
CC1=C(CC(=O)O)c2cc(F)ccc2C1=Cc1ccc(S(C)(=O)=O)cc1	none (no result: KCNQ1 act, Kir21 inh, KCNQ1 block, hERG rescue, KCNK9 inh)
Cc1ccc(-n2c(C)nc3c(cnn3-c3ccc(F)cc3)c2=O)cc1C	none
O=C(c1cc(COc2cccc(C(F)(F)F)c2)on1)N1C[C@@H]2CCC[C@H]1C2	none
CC1CCN(CCCNC(=O)c2ccc(Cn3c(=S)[nH]c4ccc(Br)cc4c3=O)cc2)CC1	KCNQ1 block 8 (no result: KCNK3 inh)
Cc1ccc(NC2=NC(c3ccc(F)cc3)n3c(nc(C)cc3=O)N2)cc1 (centres undefined)	none
CCOC(=O)c1cc(C)sc1NC(=O)CN1CCN(C(=O)c2ccco2)CC1	KCNQ1 act 9
CCOc1cc(CNc2ccccc2)cc(Br)c1OCC(=O)NC(C)(C)C	none
Cc1cc(C)c(O)c(-c2cc(C(=O)Nc3c(C)n(C)n(-c4ccccc4)c3=O)[nH]n2)c1	none
Cc1cccn2c(=O)c3cc(C(=O)NC4CCCC4)c(=N)n(Cc4ccc(F)cc4)c3nc12	none
CCCN(CC(=O)Nc1ccccc1OC)C(=O)c1ccc(COc2ccccc2)o1	none (no result: KCNQ1 act, Kir21 inh, KCNQ1 block, hERG rescue, KCNK9 inh)
CCOC(=O)c1c(NC(=O)CSc2nnc(-c3ccccc3)o2)sc(C(C)=O)c1C	none
NS(=O)(=O)c1ccc(NC(=S)NCc2cccs2)cc1	hERG rescue 6.6
O=C(Cn1cnc2scc(-c3ccc(Br)cc3)c2c1=O)N1CCOCC1	none
Cc1c(C(=O)N2CCN(Cc3ccc4c(c3)OCO4)CC2)sc2ncnc(N3CCN(c4ccccc4)CC3)c12	KCNQ1 block 7
CCOC(=O)c1cc(CC)sc1NC(=O)CN1CCN(C(=O)c2ccco2)CC1	KCNQ1 act 23
CC(=O)Nc1ccc(NC(=O)c2cccc3c2-c2ccccc2C3=O)cc1	none
c1ccc(Nc2ncnc3sc4c(c23)CCC4)cc1	hERG rescue 5.2
CC(=O)N(CN1C(=O)c2ccc([N+](=O)[O-])cc2C1=O)c1cccc(C(=O)O)c1	none
C/C(CC(=O)NCc1ccco1)=N\NC(=O)C(c1ccccc1)c1ccccc1	none
COc1ccccc1CN(C)C(=O)c1cccc(S(=O)(=O)N2CCCc3ccccc32)c1	none (no result: KCNQ1 act, Kir21 inh, KCNQ1 block, hERG rescue, KCNK9 inh)
COc1cc(CNCCN2CCOCC2)ccc1OCc1ccc(Cl)cc1	none
COC(=O)C1=C(CS(=O)(=O)c2ccc(OC)cc2)NC(=O)NC1c1ccccc1 (centres undefined)	none
O=C(CSc1ccc(-c2ccccc2)nn1)c1ccccc1	none
S=C(Nc1ccc(Br)cc1)N1CCN(c2ccccn2)CC1	none
CCN1CCCC1CNC(=O)c1ccc2c(c1)NC(=O)/C(=C\c1ccc(C)cc1)S2 (centres undefined)	KCNQ1 block 11
Cc1ccc2nc(-c3ccccc3)c(CC(=O)O)c(C(=O)O)c2c1	none
Cc1cccc(C(=O)NC(=S)NNC(=O)COc2c(C)cccc2C)c1	KCNQ1 act 13, hERG rescue 17
CSc1ccc(CN(C)C(C)C(=O)NCc2ccccc2)cc1 (centres undefined)	Kir21 inh -9.7
O=C(COC(=O)c1ccccn1)NCCc1ccc(Cl)cc1	none (no result: KCNQ1 act, Kir21 inh, KCNQ1 block, hERG rescue, KCNK9 inh)
COc1cc2c(cc1NC(=S)Nc1cccc(C(F)(F)F)c1)oc1ccccc12	KCNQ1 block 7
Cn1c(Oc2ccc(Cl)cc2)c(C=O)c2ccccc21	none
Cc1nnnn1/C(=C\c1ccccc1)C(=O)OCC(=O)Nc1ccc(Cl)cc1F	KCNQ1 act 7, Kir21 inh -7.3
Cc1cc(C)c(Cn2cnc(-c3ccc([N+](=O)[O-])cc3)c2)c(C)c1	KCNQ1 block 6
CCn1c(CNc2cccc(Cl)c2)nnc1SCC(=O)OC1CCCCC1	Kir21 inh -5.14
Cc1c(N2C(=O)C3C4C=CC(C5CC45)C3C2=O)c(=O)n(-c2ccccc2)n1C (centres undefined)	none
CC1CCN(c2ccccc2NC(=S)NC(=O)c2ccco2)CC1	none
O=C(c1cccs1)N1N=C(c2ccc(O)cc2)CC1c1ccccc1 (centres undefined)	none
Cc1ccc(NC(=S)N/N=C/c2c(Cl)cccc2Cl)c(C)c1	hERG rescue 7.7
C#CCNC(=O)C1=C[C@H](c2ccc(Br)cc2)C[C@H](OCc2ccc(CO)cc2)O1	Kir21 inh -4.8
CCNC(=S)NNC(=O)c1ccccn1	none
